Three compounds from ChEMBL document CHEMBL3098034, “Synthesis and biological evaluation of α-hydroxyalkylphosphonates as new antimicrobial agents” (Bioorg Med Chem Lett, 2014) can be followed below.

Converted amounts (≈) assume the structure as drawn. The source made the active and inactive calls. No cut-off for these calls is given here. Where only a bound is given, the exact number is not on record here.

The test system of one experiment is Human alphaherpesvirus 2. The experiment is described as follows: Antiviral activity against Herpes simplex virus 2 G. It counts as functional, organism-based. To be noted: Human alphaherpesvirus 2, strain G.
Experiment [1] deals with Staphylococcus aureus. The experiment is described as follows: Antibacterial activity against Staphylococcus aureus ATCC 29213 after 24 hrs by broth microdilution method. It counts as functional. To be noted: ATCC 29213, 24 h. The method in brief:
(§1)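 MIC (lowest concentration preventing growth) determined per CLSI specifications, with fosfomycin, ceftriaxone, ciprofloxacin and chloramphenicol run as reference drugs; S. aureus ATCC 29213 used as quality-control strain.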

For experiment [2], the system named is Acinetobacter haemolyticus. Put plainly: Bactericidal activity against vancomycin-resistant Acinetobacter haemolyticus BW62 after 24 hrs by CFU counting assay. It counts as functional. To be noted: BW62, 24 h. The essentials: (§2)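 MBC (lowest concentration killing the pathogen) determined per CLSI specifications, with fosfomycin, ceftriaxone, ciprofloxacin and chloramphenicol run as reference drugs; S. aureus ATCC 29213 used as quality-control strain.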

Experiment [3] concerns Acinetobacter haemolyticus. The experiment is described as follows: Antibacterial activity against vancomycin-resistant Acinetobacter haemolyticus BW62 at 10 ug by disc diffusion method. It is filed as functional. In general terms: In agar diffusion tests the substance spreads into inoculated agar from a disc or well.
Experiment [4] concerns Escherichia coli. Put plainly: Antibacterial activity against ESBL-producing Escherichia coli BW55 at 10 ug by disc diffusion method. It counts as functional.
Experiment [5] relates to Bacillus cereus. The experiment is described as follows: Bactericidal activity against Bacillus cereus ATCC 11778 after 24 hrs by CFU counting assay. It counts as functional. To be noted: ATCC 11778, 24 h. The method in brief: as §2
Experiment [6] concerns Staphylococcus aureus. The experiment is described as follows: Antibacterial activity against methicillin-resistant Staphylococcus aureus BW61 after 24 hrs by broth microdilution method. It counts as functional. To be noted: BW61, 24 h. The method in brief:
as §1
On the technique in general: Dilution methods test growth across graded concentrations, often in twofold steps.

The test system of experiment [7] is Staphylococcus aureus. The experiment is described as follows: Antibacterial activity against Staphylococcus aureus ATCC 29213 at 10 ug by disc diffusion method. It counts as functional.
Experiment [8] has as its system Pseudomonas aeruginosa. The experiment is described as follows: Antibacterial activity against multidrug-resistant Pseudomonas aeruginosa PAO1 after 24 hrs by broth microdilution method. It is filed as functional. To be noted: PAO1, 24 h. The essentials: as §1
Experiment [9] relates to Pseudomonas aeruginosa. Put plainly: Antibacterial activity against multidrug-resistant Pseudomonas aeruginosa PAO1 at 10 ug by disc diffusion method. It counts as functional.
The subject of experiment [10] is Staphylococcus aureus. Put plainly: Bactericidal activity against methicillin-resistant Staphylococcus aureus BW61 after 24 hrs by CFU counting assay. It is filed as functional. As to conditions: BW61, 24 h. The essentials: as §2
The test system of experiment [11] is Stenotrophomonas maltophilia. The experiment is described as follows: Antibacterial activity against multidrug-resistant Stenotrophomonas maltophilia D457R at 10 ug by disc diffusion method. It is filed as functional.
For experiment [12], the system named is Staphylococcus aureus. The experiment is described as follows: Bactericidal activity against Staphylococcus aureus ATCC 29213 after 24 hrs by CFU counting assay. It is filed as functional. As to conditions: ATCC 29213, 24 h. The method in brief:
as §2

Experiment [13] concerns Bacillus cereus. Put plainly: Antibacterial activity against Bacillus cereus ATCC 11778 after 24 hrs by broth microdilution method. It counts as functional. As to conditions: ATCC 11778, 24 h. The method in brief: as §1
Experiment [14] deals with Escherichia coli. Put plainly: Antibacterial activity against ESBL-producing Escherichia coli BW55 after 24 hrs by broth microdilution method. It counts as functional. To be noted: BW55, 24 h. The method in brief: as §1
Experiment [15] deals with Acinetobacter haemolyticus. The experiment is described as follows: Antibacterial activity against vancomycin-resistant Acinetobacter haemolyticus BW62 after 24 hrs by broth microdilution method. It is filed as functional. To be noted: BW62, 24 h. The essentials: as §1
Experiment [16] deals with Escherichia coli. The experiment is described as follows: Bactericidal activity against ESBL-producing Escherichia coli BW55 after 24 hrs by CFU counting assay. It counts as functional. As to conditions: BW55, 24 h. The essentials: as §2
For experiment [17], the system named is Pseudomonas aeruginosa. Put plainly: Bactericidal activity against multidrug-resistant Pseudomonas aeruginosa PAO1 after 24 hrs by CFU counting assay. It counts as functional. To be noted: PAO1, 24 h. The essentials: as §2
For experiment [18], the system named is Stenotrophomonas maltophilia. The experiment is described as follows: Antibacterial activity against multidrug-resistant Stenotrophomonas maltophilia D457R after 24 hrs by broth microdilution method. It counts as functional. The essentials: as §1
For experiment [19], the system named is Escherichia coli. Put plainly: Bactericidal activity against multidrug-resistant Escherichia coli BW54 after 24 hrs by CFU counting assay. It is filed as functional. To be noted: BW54, 24 h. The essentials: as §2
In experiment [20] the test system is Escherichia coli. Put plainly: Antibacterial activity against multidrug-resistant Escherichia coli BW54 after 24 hrs by broth microdilution method. It is filed as functional. As to conditions: BW54, 24 h. The essentials: as §1
Experiment [21] has as its system Stenotrophomonas maltophilia. The experiment is described as follows: Bactericidal activity against multidrug-resistant Stenotrophomonas maltophilia D457R after 24 hrs by CFU counting assay. It counts as functional. The method in brief:
as §2

For experiment [22], the system named is Escherichia coli. The experiment is described as follows: Antibacterial activity against multidrug-resistant Escherichia coli BW54 at 10 ug by disc diffusion method. It is filed as functional.
In experiment [23] the test system is Bacillus cereus. The experiment is described as follows: Antibacterial activity against Bacillus cereus ATCC 11778 at 10 ug by disc diffusion method. It is filed as functional.

For the compound `Nc1ncnc2c1ncn2CCOCP(=O)(O)O` [ADEFOVIR], in the experiment with Human alphaherpesvirus 2, half-maximal inhibition (IC50) required 77 µM.

In the case of `CC1(C)COP(=O)([C@@](O)(CCl)c2ccc(Cl)cc2)OC1`, the MIC against Staphylococcus aureus [1] amounted to 64 µg/mL (≈ 189 µM); against Staphylococcus aureus [6] it was 64 µg/mL (≈ 189 µM); in the experiment on Pseudomonas aeruginosa [8], 128 µg/mL (≈ 377 µM); in the experiment with Bacillus cereus [13] it was 64 µg/mL (≈ 189 µM); with Escherichia coli [14] it was 64 µg/mL (≈ 189 µM); in [15], 64 µg/mL (≈ 189 µM). Further, the MIC (in experiment [18]; against Escherichia coli [20]) was 64 µg/mL (≈ 189 µM) throughout. Besides, the MBC (in experiment [2]; with Bacillus cereus [5]; in the experiment on Staphylococcus aureus [10]; with Staphylococcus aureus [12]; in the experiment with Escherichia coli [16]; in the experiment with Pseudomonas aeruginosa [17]) was 128 µg/mL (≈ 377 µM) each time. Besides, the MBC against Escherichia coli [19] was 128 µg/mL (≈ 377 µM); in experiment [21], 256 µg/mL (≈ 755 µM). Moreover, the outcome (in experiment [3]; in the experiment on Staphylococcus aureus [7]; with Pseudomonas aeruginosa [9]; in [11]; in the experiment with Escherichia coli [22]; with Bacillus cereus [23]) was inactive. The zone of inhibition at 10 µg/disc in the experiment on Escherichia coli [4] (read-out: IZ) was 7 mm.

As to `O=P(Oc1ccccc1)(Oc1ccccc1)[C@@]1(O)CCC[C@@H]1Cl` (mixture of isomers), the MIC in the experiment with Staphylococcus aureus [1] worked out at 256 µg/mL; against Staphylococcus aureus [6] it was 256 µg/mL; with Pseudomonas aeruginosa [8], 256 µg/mL; against Bacillus cereus [13] it was 128 µg/mL; in the experiment on Escherichia coli [14], 128 µg/mL; in experiment [15], 128 µg/mL. The MIC (in experiment [18]; in the experiment on Escherichia coli [20]) was 128 µg/mL throughout. Moreover, the MBC in experiment [2] was 256 µg/mL; in the experiment with Bacillus cereus [5] it was 256 µg/mL; against Staphylococcus aureus [10] it was no less than 256 µg/mL; with Staphylococcus aureus [12], no less than 256 µg/mL; in the experiment with Escherichia coli [16], 256 µg/mL; against Pseudomonas aeruginosa [17], 256 µg/mL. In addition, the MBC (against Escherichia coli [19]; in experiment [21]) was 256 µg/mL each time. For the same compound, the result (in experiment [3]; in the experiment on Escherichia coli [4]; in the experiment on Pseudomonas aeruginosa [9]; in experiment [11]; in the experiment on Escherichia coli [22]; with Bacillus cereus [23]) was inactive. For the same compound, in the experiment on Staphylococcus aureus [7] (read-out: IZ), the zone of inhibition at 10 µg/disc worked out at 8 mm.

Broadly, the IC50 is the concentration at which inhibition is half-maximal. Read a low IC50 as inhibition by little substance. Usually MIC stands for the least concentration at which growth counts as inhibited. For orientation: MBC means the lowest tested concentration that kills the bacteria rather than only halting them. High values mean less potent killing, low ones more potent killing.
